The values below come from ChEMBL document CHEMBL1137743, “Synthesis, antimicrobial evaluation and QSAR study of some 3-hydroxypyridine-4-one and 3-hydroxypyran-4-one derivatives” (2009).

For orientation: MIC means the lowest concentration found to suppress growth. Read a high MIC as a less susceptible organism.

In brackets after ≈: the same amount, converted by molar mass.

One assay deals with Candida albicans. Nature of the assay: Antifungal activity against Candida albicans PTCC 5027 after 48 hrs by microplate alamar blue assay. It is filed as functional. The note with it: for MIC: Candida albicans, PTCC 5027, 48 h. In outline: (§1)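 Fungi from Persian type culture collection, tested in RPMI 1640 buffered with MOPS at pH 7.0. Final inoculum 1.5 ×10⁵. Compounds in DMSO, twofold serial dilutions over 8–512 in 96-well plates with Alamar Blue, incubated 48 h at 25 °C. MIC is the lowest concentration blocking the blue-to-pink shift. Ketoconazole was the reference agent.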
On the technique in general: Resazurin is reduced to fluorescent resorufin, in cell work by metabolically active cells.

For the next assay, the system named is Aspergillus flavus. Nature of the assay: Antifungal activity against Aspergillus flavus PTCC 5003 after 48 hrs by microplate alamar blue assay. The format is functional. Conditions: PTCC 5003, 48 h. The method in brief: as §1
The test system of another assay is Aspergillus niger. Nature of the assay: Antifungal activity against Aspergillus niger 5021 after 48 hrs by microplate alamar blue assay. The format is functional. Conditions: Aspergillus niger, 5021, 48 h. The method in brief:
as §1

The subject of the next assay is Pseudomonas aeruginosa. Nature of the assay: Antibacterial activity against Pseudomonas aeruginosa PTCC 1074 after 24 hrs by microplate alamar blue assay. The format is functional. The note with it: for MIC: Pseudomonas aeruginosa, PTCC 1074, 24 h. In outline: (§2)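 Bacteria from Persian type culture collection grown in Mueller–Hinton broth. Inoculum suspensions adjusted to 0.5 McFarland, final inoculum 1.5 ×10⁴. Compounds dissolved in DMSO, serially diluted twofold across the 8–512 range in 96-well plates, Alamar Blue added, sealed plates incubated 24 h at 37 °C. MIC is the lowest concentration preventing the blue-to-pink colour change. Ciprofloxacin was the reference drug.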

The test system of the next assay is Escherichia coli. Nature of the assay: Antibacterial activity against Escherichia coli PTCC 1338 after 24 hrs by microplate alamar blue assay. The format is functional. Conditions: PTCC 1338, 24 h. In outline: as §2
The next assay deals with Staphylococcus aureus. The experiment in a line: Antibacterial activity against Staphylococcus aureus PTCC 1337 after 24 hrs by microplate alamar blue assay. It is filed as functional. The note with it: for MIC: Staphylococcus aureus, PTCC 1337, 24 h. In outline: as §2
Assay [1] deals with Salmonella enterica subsp. enterica. The experiment in a line: Antibacterial activity against Salmonella enteritidis PTCC 1091 after 24 hrs by microplate alamar blue assay. It is filed as functional, Salmonella enterica subsp. enterica serovar Enteritidis. The note with it: PTCC 1091, 24 h. In outline: as §2
The next assay has as its system Bacillus subtilis. The experiment in a line: Antibacterial activity against Bacillus subtilis PTCC 1023 after 24 hrs by microplate alamar blue assay. Conditions: PTCC 1023, 24 h. It is filed as functional. In outline: as §2
For another assay, the system named is Listeria monocytogenes. The experiment in a line: Antibacterial activity against Listeria monocytogenes PTCC 1165 after 24 hrs by microplate alamar blue assay. The format is functional. The note with it: PTCC 1165, 24 h. In outline:
as §2

Regarding `Cc1c(O)c(=O)ccn1-c1ccccc1`, the “-logMIC” value is on record as 3.29 in the assay with Candida albicans, 3.29 with Pseudomonas aeruginosa and 3.89 with Staphylococcus aureus. For the same molecule, the MIC in the assay with Candida albicans is greater than 512 µg/mL; in the assay with Aspergillus flavus, greater than 512 µg/mL; against Aspergillus niger it was greater than 512 µg/mL; in the assay on Pseudomonas aeruginosa, 512 µg/mL (≈ 2540 µM); with Escherichia coli, 128 µg/mL (≈ 636 µM); in the assay on Staphylococcus aureus, 128 µg/mL (≈ 636 µM). For the same molecule, the values for the MIC (in [1]; in the assay with Bacillus subtilis; against Listeria monocytogenes) were 128 µg/mL (≈ 636 µM), 256 µg/mL (≈ 1270 µM) and 512 µg/mL (≈ 2540 µM), respectively.
With `CCc1[nH]cc(CN(C)C)c(=O)c1O`, the “-logMIC” value with Candida albicans amounted to 3.29; in the assay on Pseudomonas aeruginosa, 3.59; with Staphylococcus aureus, 3.29. Also, the MIC in the assay with Candida albicans worked out at 512 µg/mL (≈ 2610 µM); in the assay with Aspergillus flavus, 512 µg/mL (≈ 2610 µM); with Aspergillus niger, 512 µg/mL (≈ 2610 µM); against Pseudomonas aeruginosa it was 256 µg/mL (≈ 1300 µM); with Escherichia coli, 512 µg/mL (≈ 2610 µM); against Staphylococcus aureus it was 512 µg/mL (≈ 2610 µM). For the same molecule, the MIC in assay [1] was 256 µg/mL (≈ 1300 µM); in the assay on Bacillus subtilis, greater than 512 µg/mL; against Listeria monocytogenes, 512 µg/mL (≈ 2610 µM).
Regarding `Cc1cc(=O)c(OCc2ccccc2)c(CO)o1`, the “-logMIC” value in the assay with Candida albicans was found to be 3.89; in the assay on Pseudomonas aeruginosa it was 3.59; with Staphylococcus aureus it was 3.59.
Consider `O=c1cc(CO)occ1OCc1ccccc1`, for which the “-logMIC” value with Candida albicans is listed as 3.89; in the assay on Pseudomonas aeruginosa, 3.89; in the assay on Staphylococcus aureus, 3.59.
Regarding `Cc1cc(=O)c(O)c(CO)o1`, the “-logMIC” value with Candida albicans worked out at 3.89; in the assay with Pseudomonas aeruginosa, 3.89; with Staphylococcus aureus, 3.59.
As to `Cc1[nH]cc(CN2CCCCC2)c(=O)c1O`, the MIC with Candida albicans was 128 µg/mL (≈ 576 µM); with Aspergillus flavus, greater than 512 µg/mL; against Aspergillus niger, 512 µg/mL (≈ 2300 µM); against Pseudomonas aeruginosa it was 512 µg/mL (≈ 2300 µM); in the assay on Escherichia coli, 64 µg/mL (≈ 288 µM); in the assay with Staphylococcus aureus it was 16 µg/mL (≈ 72 µM). Also, the MIC was determined as 16 µg/mL (≈ 72 µM) in assay [1], 32 µg/mL (≈ 144 µM) in the assay on Bacillus subtilis and 64 µg/mL (≈ 288 µM) with Listeria monocytogenes. Besides, the “-logMIC” value with Pseudomonas aeruginosa came to 3.59; in the assay with Staphylococcus aureus, 3.29.
With `CCc1[nH]cc(CN(CC)CC)c(=O)c1O`, the “-logMIC” value in the assay with Candida albicans is given as 3.29; in the assay with Pseudomonas aeruginosa, 3.59; in the assay with Staphylococcus aureus it was 3.29. Moreover, the MIC was 512 µg/mL (≈ 2280 µM) in the assay on Candida albicans; 512 µg/mL (≈ 2280 µM) in the assay on Aspergillus flavus; 512 µg/mL (≈ 2280 µM) with Aspergillus niger; 256 µg/mL (≈ 1140 µM) with Pseudomonas aeruginosa; 512 µg/mL (≈ 2280 µM) against Escherichia coli; greater than 512 µg/mL with Staphylococcus aureus. Also, the MIC (in assay [1]; against Bacillus subtilis; in the assay on Listeria monocytogenes) was 512 µg/mL (≈ 2280 µM) throughout.
For `Cc1c(O)c(=O)ccn1-c1cccc(O)c1`, the “-logMIC” value in the assay on Candida albicans was found to be 3.59; in the assay on Pseudomonas aeruginosa, 3.29; with Staphylococcus aureus, 3.29. In addition, the MIC against Candida albicans stood at 512 µg/mL (≈ 2360 µM); with Aspergillus flavus it was 256 µg/mL (≈ 1180 µM); in the assay with Aspergillus niger, 512 µg/mL (≈ 2360 µM); in the assay with Pseudomonas aeruginosa, 512 µg/mL (≈ 2360 µM); against Escherichia coli, 512 µg/mL (≈ 2360 µM); with Staphylococcus aureus, 16 µg/mL (≈ 73.7 µM). For the same molecule, the MIC is 64 µg/mL (≈ 295 µM) in assay [1], greater than 512 µg/mL with Bacillus subtilis and greater than 512 µg/mL against Listeria monocytogenes.
Consider `Cc1cc(=O)c(OCc2ccccc2)c(C(=O)Nc2cccnc2)o1`, for which the figures for the “-logMIC” value in the assay on Candida albicans, in the assay with Pseudomonas aeruginosa and in the assay with Staphylococcus aureus were 4.49, 3.89 and 3.59, respectively.
In the case of `Cc1cc(=O)c(OCc2ccccc2)c(C(=O)Nc2cccc3ccccc23)o1`, the “-logMIC” value is recorded as 4.49 with Candida albicans, 3.89 with Pseudomonas aeruginosa and 3.59 with Staphylococcus aureus.
The corresponding values for `Cc1cc(=O)c(O)c(C(=O)Nc2cccnc2)o1` are 3.89, 3.89 and 4.19.
Taken in the same sequence, the figures for `Cc1cc(=O)c(OCc2ccccc2)c(C=O)o1` were 3.89, 3.89 and 4.19.
On to `Cc1cc(=O)c(OCc2ccccc2)c(C(=O)O)o1`, for which the “-logMIC” value was determined as 3.89 in the assay on Candida albicans, 3.89 in the assay on Pseudomonas aeruginosa and 3.59 with Staphylococcus aureus.
On to `CCc1[nH]cc(CN2CCCCC2)c(=O)c1O`, for which the “-logMIC” value is on record as 3.29 with Candida albicans, 3.59 in the assay with Pseudomonas aeruginosa and 3.29 in the assay on Staphylococcus aureus. Also, the MIC in the assay with Candida albicans was 128 µg/mL (≈ 542 µM); with Aspergillus flavus, 256 µg/mL (≈ 1080 µM); in the assay with Aspergillus niger, 512 µg/mL (≈ 2170 µM); against Pseudomonas aeruginosa, 256 µg/mL (≈ 1080 µM); in the assay on Escherichia coli, 512 µg/mL (≈ 2170 µM); with Staphylococcus aureus it was greater than 512 µg/mL. Moreover, the MIC in [1] is 512 µg/mL (≈ 2170 µM); in the assay with Bacillus subtilis it was 512 µg/mL (≈ 2170 µM); against Listeria monocytogenes, greater than 512 µg/mL.
For `Cc1[nH]cc(CN(C)C)c(=O)c1O`, the minimum inhibitory concentration (MIC) with Candida albicans was greater than 512 µg/mL; with Aspergillus flavus it was greater than 512 µg/mL; against Aspergillus niger it was 512 µg/mL (≈ 2810 µM); in the assay on Pseudomonas aeruginosa, 256 µg/mL (≈ 1400 µM); in the assay with Escherichia coli it was 512 µg/mL (≈ 2810 µM); in the assay with Staphylococcus aureus, greater than 512 µg/mL. The MIC is 512 µg/mL (≈ 2810 µM) in assay [1], greater than 512 µg/mL in the assay with Bacillus subtilis and 512 µg/mL (≈ 2810 µM) with Listeria monocytogenes. In addition, the figures for the “-logMIC” value in the assay on Pseudomonas aeruginosa and in the assay on Staphylococcus aureus were 3.59 and 3.29, respectively.
